Measured values published in ChEMBL document CHEMBL4052798, “Design, synthesis and biological evaluation of indole derivatives as Vif inhibitors” (Bioorg Med Chem Lett, 2017).
Activity calls are given as the source filed them. The rule behind the calls is not given here.

Columns and labels:
[1] = tested on: Human immunodeficiency virus 1; experiment: Inhibition of doxycycline-induced HIV1 Vif expressed in TREX-hVif-15 cells co-expressing EYFP-N1-tagged human A3G assessed as restoration of Vif-induced A3G degradation level at 20 uM after 48 hrs by Western blot analysis; format: cell-based
Summary of the method: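 TREX-hvif-15 cells were transfected with EYFP-N1-hA3G, and Vif was induced with 0.1 μg/mL Dox. Cells were treated with or without compound at 20 μM. A3G and Vif protein levels were detected by western blot, and A3G restoration was graded qualitatively, lowest to high.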

[2] = tested on: Human immunodeficiency virus 1; experiment: Inhibition of doxycycline-induced HIV1 Vif expressed in TREX-hVif-15 cells co-expressing EYFP-N1-tagged human A3G assessed as reduction in Vif-mediated A3G degradation by measuring fold change in mean fluorescence intensity at 50 uM by flow cytometric method; format: cell-based
Summary of the method: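 TREX-hvif-15 cells with Tet-On-regulated Vif were transfected with EYFP-N1-hA3G, and Vif was induced with 1 μg/mL Dox. Compounds were tested at 50 µM. A3G-EYFP mean fluorescence intensity was expressed as fold change and scored as: no or <1-fold; 1–2; 2–3; >3. Reference groups were A3G⁺/Vif⁻ and A3G⁺/Vif⁺.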

Compound	inhibition [1]	fold change (FC) [2]
O=Cc1cccc(-c2ccc3[nH]ccc3c2)n1	Active	1 to 2
NC(=O)c1ccc(-c2ccc3[nH]ccc3c2)nc1	Active	2 to 3
Nc1ccc(-c2ccc3[nH]ccc3c2)cn1	Active	2 to 3
CS(=O)(=O)c1ccc(-c2ccc3[nH]ccc3c2)cc1	Active	2 to 3
NC(=O)c1ccnc(-c2ccc3[nH]ccc3c2)c1	inactive	2 to 3
O=C(O)c1ccnc(-c2ccc3[nH]ccc3c2)c1	Active	2 to 3
COc1ccc(-c2ccc3[nH]ccc3c2)cn1	Active	1 to 2
Nc1cccc(-c2ccc3[nH]ccc3c2)n1	Active	1 to 2
O=Cc1cccc(-c2ccc3[nH]ccc3c2)c1	Active	1 to 2
O=C(O)c1ccc(-c2ccc3[nH]ccc3c2)nc1	Active	> 3
O=C(O)c1ccc(-c2ccc3[nH]ccc3c2)cc1	Active	2 to 3
O=Cc1ccc(-c2ccc3[nH]ccc3c2)cc1	inactive	< 1
O=Cc1ccccc1-c1ccc2[nH]ccc2c1	inactive	1 to 2
O=Cc1ccc(-c2ccc3[nH]ccc3c2)nc1	inactive	< 1
O=C(O)Cc1ccc(-c2ccc3[nH]ccc3c2)cc1	inactive	< 1
c1ccc(-c2ccc3[nH]ccc3c2)nc1	inactive	< 1
Nc1cccnc1-c1ccc2[nH]ccc2c1	Active	2 to 3
Nc1ncccc1-c1ccc2[nH]ccc2c1	Active	1 to 2
NC(=O)c1cncc(-c2ccc3[nH]ccc3c2)c1	Active	1 to 2
N#Cc1ccccc1-c1ccc2[nH]ccc2c1	inactive	< 1
